Results on eight molecules are retold here after article PMC4168015 (Journal of biomolecular screening, 2013).

The target in one assay is Skp2-Cks1 interaction (Homo sapiens, UniProt P61024+Q13309). The assay is described as follows: AlphaScreen assay for Skp2-Cks1 interaction. It is filed as binding. (In general: Alpha assays give light when donor and acceptor beads are brought close together.)
Assay [1] has as its target SCF^Skp2 (E3) ubiquitination of p27 (Homo sapiens, UniProt Q13309). Kind of assay: In vitro p27 ubiquitination assay. It is filed as biochemical. The gist of the method:
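Mouse p27 translated in rabbit reticulocyte lysate with [35S]-methionine and phosphorylated by recombinant CDK2–cyclin E. It was then mixed with 100 nM E1, 200 nM His-Cdc34, 100 nM SCFSkp2, 50 nM Cks1, 10 μM ubiquitin, 10 μM methylated ubiquitin, ATP regeneration system, 1 μM ubiquitin aldehyde and 1 μM MG132. Run 30 min, 30 °C; products read by SDS-PAGE/phosphorimager. Test compound 40 μM.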

Assay [2] has as its system mink lung epithelial cell line stably expressing GFP-p27. Kind of assay: GFP-p27 stabilization in mink lung epithelial cell line. It is filed as cell-based. The conditions noted are these: for endogenous p27 level: mink lung epithelial cell line; for stabilization of GFP-p27: mink lung epithelial cell line stably expressing GFP-p27.
In a further assay the test system is p210^bcr-abl. The conditions noted are these: read-out: IC50 against p210^bcr-abl in vitro; cited from earlier work.
The subject of the next assay is K562 leukemia cell lines. The conditions noted are these: read-out: GI50 against K562 leukemia cell lines; cited from earlier work.
The target in assay [3] is Cks1 (Homo sapiens) (UniProt P61024). The conditions noted are these: cited from earlier work.
Assay [4] has the same target. Kind of assay: ITC. The conditions noted are these: cited from earlier work.
Setting [5] is: read-out: Inhibition of Skp2-Cks1 IC50, AlphaScreen, GST-Skp2/Skp1 20 nM, Cks1 200 nM.
Setting [6] is: read-out: p27 Ub IC50, in vitro p27 ubiquitination.

Entries after “also recorded” stand apart in the source; their conditions may differ. Read-outs that look alike come from different tables or passages of the source.

Chain of Skp2 (Q13309 whole entry): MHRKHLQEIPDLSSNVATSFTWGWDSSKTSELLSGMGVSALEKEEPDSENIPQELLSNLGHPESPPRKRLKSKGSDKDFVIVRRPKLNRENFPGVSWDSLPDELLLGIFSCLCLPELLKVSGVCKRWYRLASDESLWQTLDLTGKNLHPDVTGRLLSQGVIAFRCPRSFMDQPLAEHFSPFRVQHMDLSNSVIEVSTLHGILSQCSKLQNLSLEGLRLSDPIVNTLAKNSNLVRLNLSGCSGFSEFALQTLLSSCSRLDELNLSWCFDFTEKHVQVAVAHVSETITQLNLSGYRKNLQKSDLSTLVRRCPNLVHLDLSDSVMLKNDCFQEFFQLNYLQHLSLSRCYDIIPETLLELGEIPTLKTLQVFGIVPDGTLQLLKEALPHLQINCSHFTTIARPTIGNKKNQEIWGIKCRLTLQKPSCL
Chain of Cks1 (Homo sapiens) (P61024 2-79): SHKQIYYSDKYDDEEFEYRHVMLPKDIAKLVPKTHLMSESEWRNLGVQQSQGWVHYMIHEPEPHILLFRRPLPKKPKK

Turning to `O=C1C=CC(=O)C=C1` [BQ, 1,4-benzoquinone, reference compound], the half-inhibitory concentration (IC50) on Skp2-Cks1 interaction stood at 626 ± 65.7 µM. In addition, the “effect on Skp2-Cks1 interaction (in words)” value on Skp2-Cks1 interaction (AlphaScreen) is reported as “no effect”. Also, in assay [1], the IC50 is more than 300 µM and the “effect on p27 ubiquitination in vitro (in words)” value (shortened to “effect on p27 ubiquitination”) is “no effect”.
Take `O=C(OCC12CC3CC(CC(C3)C1)C2)c1ccc(NCc2cc(O)ccc2O)cc1` [Compound 857]: the “effect on Skp2-Cks1 interaction (in words)” value at Skp2-Cks1 interaction (AlphaScreen) is recorded as “blocked the Skp2-Cks1 interaction at low μM concentrations”. The IC50 at Skp2-Cks1 interaction (setting [5]) was 36 ± 6.2 µM; in assay [1] (setting [6]), approximately 30 µM; in the assay on p210^bcr-abl, 12.6 µM. For the same molecule, in assay [1] (listed as NSC689857), the “effect on p27 ubiquitination” value is recorded as “impeded p27 polyubiquitination in a dose-dependent manner; also recorded: inhibited p27 ubiquitination in vitro”. For the same molecule, the “endogenous p27 level” value in assay [2] is “increases only marginally”. Moreover, in assay [2], the “stabilization of GFP-p27” value is reported as “dose-dependent stabilization”. Further, in the assay with K562 leukemia cell lines, the GI50 was 12.8 µM.
Take `CCCCC(=O)c1ccc(OC)c(C)c1` [Compound A857]: the concentration for half-maximal inhibition (IC50) was 1090 ± 189 µM on Skp2-Cks1 interaction (setting [5]) and more than 300 µM in assay [1] (setting [6]).
The like results for `CCCCC(=O)c1ccc(OC)c(C)c1` [Compound E857] were, in that order, 8310 ± 1460 µM and more than 300 µM.
Turning to `CCCCC(=O)c1ccc(OC)c(C)c1` [Compound Q857], the “effect on Skp2-Cks1 interaction (in words)” value on Skp2-Cks1 interaction (AlphaScreen) is reported as “blocked the Skp2-Cks1 interaction at low μM concentrations”. The IC50 on Skp2-Cks1 interaction (setting [5]) was 71 ± 4.4 µM; in assay [1] (setting [6]), approximately 15 µM. In addition, the “effect on p27 ubiquitination” value in assay [1] is reported as “inhibited p27 ubiquitination in vitro”.
`Cc1cc(O)ccc1O` [MHQ, methylhydroquinone, reference compound] returned an IC50 against Skp2-Cks1 interaction of 434 ± 39.5 µM. Moreover, at Skp2-Cks1 interaction (AlphaScreen), the “effect on Skp2-Cks1 interaction (in words)” value was “no effect”. Further, in assay [1], the IC50 is more than 300 µM and the “effect on p27 ubiquitination” value is listed as “no effect”.
On to `COC(=O)c1ccc(CCc2cc(O)ccc2O)cc1` [NSC681152], for which, at Skp2-Cks1 interaction (AlphaScreen), the “effect on Skp2-Cks1 interaction (in words)” value was “blocked the Skp2-Cks1 interaction at low μM concentrations”. Further, the figures for the IC50 (at Skp2-Cks1 interaction (setting [5]); in assay [1] (setting [6]); with p210^bcr-abl) were 75.6 ± 6.8 µM, approximately 80 µM and 2.64 µM, respectively. Moreover, the “effect on p27 ubiquitination” value in assay [1] is on record as “impeded p27 polyubiquitination in a dose-dependent manner; also recorded: inhibited p27 ubiquitination in vitro”. For the same molecule, the “endogenous p27 level” value in assay [2] is on record as “increases only marginally”. For the same molecule, the “stabilization of GFP-p27” value in assay [2] is “dose-dependent stabilization”. For the same molecule, in the assay with K562 leukemia cell lines, the GI50 is 18.5 µM.
Consider Skp2 (from UniProt Q13309), for which the Kd with Cks1 (Homo sapiens) [3] was 0.14 µM; with Cks1 (Homo sapiens) [4] it was 0.014 µM.

What is called IC50 is the concentration that gives 50% inhibition. One may read the GI50 as the concentration giving 50% growth inhibition. What is called Kd is the free concentration of one partner at which half of the binding sites on the other are occupied at equilibrium, for simple one-to-one binding.
